Experiments:
[1] = biological target: Geranylgeranyl transferase type I (Homo sapiens, UniProt P49354+P53609); test: Inhibition of Geranylgeranyl transferase type I; format: protein-complex assay
[2] = system: EJ; test: Percent inhibition of tumor growth relative to control tumors in tumor xenograft nude mice against EJ at a dose of 20 mg/kg, bid on day 15;p<0.001; format: functional, Homo sapiens; details: Mus musculus, 360 h
Summary of the method: (§1)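 Female athymic BALB/c nu/nu mice, 5–7 weeks old, acclimated ≥1 week, inoculated s.c. intrascapularly with 10^7 tumor cells. Tumour volume measured in three dimensions every three days as 1/6·π·L·W·H. At ~100 mm3 mice randomised, 8 per group (Day 0). Dosing by gastric gavage twice daily from Day 1 for 21 days; vehicle 0.9% saline. Ulcerated tumours excluded; Student's t-test.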

[3] = system: HT-29; test: Inhibition of anchorage independent growth of human tumor cell line HT-29 K-ras-transformed in soft agar; format: functional
Summary of the method: (§2)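 Cells adapted 2–3 days in DMEM + 10% FBS after thawing. Bottom layer 0.5% agar with DMEM/FBS and compound; top layer 0.33% agar with compound, cells at 2–5×10^3 cells/mL. Colonies counted by microscope after two weeks in humidified CO2 incubator. GI50 from plot of % colony growth versus log10 concentration for each cell line.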

[4] = system: HCT-116; test: Percent inhibition of tumor growth relative to control tumors in tumor xenograft nude mice against HCT116 at a dose of 40 mg/kg, bid on day 21;p<0.001.; format: functional, Homo sapiens; details: Mus musculus, HCT-116, 504 h; summary of the method: as §1
[5] = system: T-24; test: Inhibition of anchorage independent growth of human tumor cell line T24 H-ras-transformed in soft agar; format: functional; summary of the method: as §2
[6] = system: A549; test: Inhibition of anchorage independent growth of human tumor cell line A549 K-ras-transformed in soft agar; format: functional; summary of the method: as §2
[7] = system: EJ; test: Inhibition of anchorage independent growth of human tumor cell line EJ H-ras-transformed in soft agar; format: functional; summary of the method: as §2
[8] = system: HCT-116; test: Percent inhibition of tumor growth relative to control tumors in tumor xenograft nude mice against HCT116 at a dose of 60 mg/kg, bid on day 21;p<0.001; format: functional, Homo sapiens; details: Mus musculus, HCT-116, 504 h; summary of the method: as §1
[9] = system: HCT-116; test: Inhibition of anchorage independent growth of human tumor cell line HCT116 K-ras-transformed in soft agar; format: functional; summary of the method: as §2
[10] = biological target: T1, Protein farnesyltransferase (Homo sapiens, UniProt P49354+P49356); test: Inhibition of farnesyltransferase activity against H-Ras; format: protein-complex assay
Summary of the method: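 FTase (16.6 nM) incubated 30 min at 37 °C with H-Ras substrate, [3H]farnesyl pyrophosphate and serially diluted compound. Buffer: 50 mM HEPES pH 7.4, KCl, MgCl2, ZnCl2, 0.5% N-octylglucoside, 10 mM DTT. Reactions quenched with 10% HCl in ethanol. Farnesylated Ras captured on glass-fiber filters and scintillation counted. IC50 is the concentration halving [3H]FPP incorporation; mean of three experiments.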

[11] = biological target: T1, Protein farnesyltransferase; test: Inhibition of farnesyltransferase activity against K-Ras; format: protein-complex assay
Summary of the method: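 K-Ras used as acceptor substrate with FTase (16.6 nM) and [3H]FPP plus serially diluted inhibitor, 30 min at 37 °C, in HEPES pH 7.4 buffer with Mg2+, Zn2+, KCl, octylglucoside and DTT. Stopped with acidic ethanol, then filter binding and scintillation counting of labeled K-Ras. IC50 is 50% reduction of [3H]FPP transfer; mean of three determinations.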

[12] = system: EJ; test: Percent inhibition of tumor growth relative to control tumors in tumor xenograft nude mice (with p<0.001 compared to control) against EJ at a dose of 40 mg/kg, bid on day 15;Regression.; format: functional, organism-based; design: dose 40 mg/kg; details: Homo sapiens; summary of the method: as §1
[13] = system: EJ; test: Percent inhibition of tumor growth relative to control tumors in tumor xenograft nude mice (with p<0.001 compared to control) against EJ at a dose of 60 mg/kg, bid on day 15;Regression.; format: functional, organism-based; design: dose 60 mg/kg; details: Homo sapiens; summary of the method: as §1

SMILES	IC50 [1]	IC50 [10]	IC50 [11]	also measured
COCCN(C)C(=O)c1cn(Cc2cncn2Cc2ccc3c(c2)OCO3)cc1-c1cccc2ccccc12	10000 nM			
CN1CCN(C(=O)c2cn(Cc3cncn3Cc3ccc4c(c3)OCO4)cc2-c2cccc3ccccc23)CC1 [listing 1 of 3 here]				inhibition in vivo at 20 mg/kg [2]: 78%; GI50 [3]: 4.5 nM; inhibition in vivo at 40 mg/kg [4]: 43%; GI50 [5]: 0.45 nM; GI50 [6]: 1.2 nM; GI50 [7]: 0.56 nM; inhibition in vivo at 60 mg/kg [8]: 55%; GI50 [9]: 17.6 nM
O=C(c1cn(Cc2cncn2Cc2ccccc2)cc1-c1cccc2ccccc12)N1CCOCC1		1.5 nM	2.1 nM	
O=C(c1cn(Cc2cncn2Cc2ccc3c(c2)OCO3)cc1-c1cccc2ccccc12)N1CCOCC1	12000 nM	0.9 nM		
Cn1cncc1Cn1cc(C(=O)N2CCOCC2)c(-c2cccc3ccccc23)c1	> 100000 nM	3 nM	100 nM	
CN1CCN(C(=O)c2cn(Cc3cncn3Cc3ccc4c(c3)OCO4)cc2-c2cccc3ccccc23)CC1 [listing 2 of 3 here]	16000 nM	0.9 nM		
O=C(c1cn(Cc2cnc[nH]2)cc1-c1ccccc1)N1CCOCC1		2000 nM		
CCOC(=O)c1cn(Cc2c[nH]cn2)cc1-c1cccc2ccccc12		500 nM		
CN1CCN(C(=O)c2cn(Cc3cncn3Cc3ccc4c(c3)OCO4)cc2-c2cccc3ccccc23)CC1 [listing 3 of 3 here]				inhibition [12]: Regression; inhibition [13]: Regression
O=C(c1cn(Cc2c[nH]cn2)cc1-c1cccc2ccccc12)N1CCOCC1			1830 nM	

From ChEMBL document CHEMBL1133861, “A novel class of highly potent, selective, and non-peptidic inhibitor of Ras farnesyltransferase (FTase)” (Bioorg Med Chem Lett, 2001)
